Measurements collected from several papers.
Each line is one published result; the experiments were not run side by side. In brackets after ≈: the same amount, converted by molar mass.

SMILES | target or system | assay | system | conditions | measurement | result
O=C(Nc1ccc(Cl)cc1)Nc1cccc(-c2cn(Cc3ccc(Br)cc3)nn2)c1 | MCF7 | cell growth or viability, CCK-8 | – | 50 µM, 48 h | viability | 96.5%
CCCCS(=O)(=O)NCC1COC2(CCN(C(=O)C3(c4ccccc4)CCCC3)CC2)O1 (centres unmarked) | Chikungunya virus | viral replication, inhibitor | – | 40 µM | inhibition | 95%
CC[C@H](C)C[C@H](C)CCCCCCCCC(=O)N[C@H]1C[C@@H](O)[C@@H](NCCN)NC(=O)[C@@H]2[C@@H](O)CCN2C(=O)[C@H]([C@H](O)CCN)NC(=O)[C@H]([C@H](O)[C@@H](O)c2ccc(O)cc2)NC(=O)[C@@H]2C[C@@H](O)CN2C(=O)[C@H]([C@@H](C)O)NC1=O | Candidozyma auris | microbial growth, broth dilution | – | 48 h | MIC | 2 µg/mL (≈ 1.83 µM)
O=C(NCc1ccc(F)cc1)c1cn(Cc2ccc(F)cc2)c2ccc(Oc3ccccc3)cc2c1=O | MCF7 | cell growth or viability, MTT | – | 24 h | IC50 | > 500 µM
O=c1cc(CSc2ccc(N=Cc3ccccc3C(F)(F)F)cc2)occ1O | – | DPPH scavenging, absorbance | – | 30 min | IC50 | 36.2 µM
O=C(NCc1ccccc1)c1cn(Cc2ccc(C(F)(F)F)cc2)c2ccc(Oc3ccccc3)cc2c1=O | MCF7 | cell growth or viability, MTT | – | 48 h | IC50 | 6.43 µM
Cc1cccc(C=Nc2ccc(SCc3cc(=O)c(O)co3)cc2)c1 | – | DPPH scavenging, absorbance | – | 30 min | IC50 | 26.7 µM
CC(C)C[C@@H](NC(=O)[C@H](C)NC(=O)CNC(=O)[C@@H](NC=O)C(C)C)C(=O)N[C@@H](C)C(=O)N[C@@H](C(=O)N[C@H](C(=O)N[C@@H](C(=O)N[C@@H](Cc1c[nH]c2ccccc12)C(=O)N[C@H](CC(C)C)C(=O)N[C@@H](Cc1ccc2cc[nH]c2c1)C(=O)N[C@H](CC(C)C)C(=O)N[C@@H](Cc1c[nH]c2ccccc12)C(=O)N[C@H](CC(C)C)C(=O)N[C@@H](Cc1c[nH]c2ccccc12)C(=O)NCCO)C(C)C)C(C)C)C(C)C | MCF7 | cell growth or viability, SRB | – | 48 h | GI50 | 0.11 µM
O=C(NCc1ccc(F)cc1)c1cn(Cc2ccc(C(F)(F)F)cc2)c2ccc(Oc3ccccc3)cc2c1=O | MCF7 | cell growth or viability, MTT | – | – | IC50 | < 12 µM
CCc1ccccc1C=Nc1ccc(SCc2cc(=O)c(O)co2)cc1 | – | DPPH scavenging, absorbance | – | 30 min | IC50 | 25.2 µM
Cc1ccc(CNC(=O)c2cn(Cc3ccc(Cl)cc3)c3ccc(Oc4ccccc4)cc3c2=O)cc1 | MCF7 | cell growth or viability, MTT | – | 48 h | IC50 | 105 µM
O=c1cc(CSc2ccc(N=Cc3ccc(O)cc3)cc2)occ1O | – | DPPH scavenging, absorbance | – | 30 min | IC50 | 8.85 µM
O=c1c2ccccc2[se]n1-c1ccccc1 | Chikungunya virus | viral replication | Vero | 24 h | IC50 | 2.02 µM
O=C(N1CCC2(CC1)OCC(CNS(=O)(=O)c1ccc(-c3ccccc3)cc1)O2)C1(c2ccccc2)CCCC1 (centres unmarked) | Chikungunya virus | viral replication, inhibitor | – | 40 µM | inhibition | 75%
O=c1cc(CSc2ccc(N=Cc3ccccc3[N+](=O)[O-])cc2)occ1O | – | DPPH scavenging, absorbance | – | 30 min | IC50 | 14.3 µM
O=C(NCc1ccc(C(F)(F)F)cc1)c1cn(Cc2ccc(Cl)cc2)c2ccc(Oc3ccccc3)cc2c1=O | MCF7 | cell growth or viability, MTT | – | 24 h | IC50 | 177 µM
S=P1(C2CCCCC2)CCCCC1 | SW-620 | cell growth or viability, MTT | – | 72 h | IC50 | > 100 µM
